Experimental findings from ChEMBL document CHEMBL4364271, “Unveiling the Importance of Amide Protons in CSP:ComD Interactions in Streptococcus pneumoniae” (ACS Med Chem Lett, 2019) are described below.

The EC50 is the concentration giving half of the maximal effect. A lower EC50 goes with greater potency. The IC50 is the concentration that gives 50% inhibition. A word on the half-life: it is the time in which the quantity being followed falls by half. For orientation: inhibition means how much of the control response was suppressed.

The structures appear in SMILES notation. Calls of active or inactive are those of the source. The rule behind the calls is not given here. Non-standard residues stand in square brackets, D forms with d. Residues, ends and D or L forms follow the SMILES beside them. NMeF = CN[C@@H](Cc1ccccc1)C(=O)O; NMeE = CN[C@@H](CCC(=O)O)C(=O)O; NMeQ = CN[C@@H](CCC(N)=O)C(=O)O; NMeK = CN[C@@H](CCCCN)C(=O)O; NMeM = CN[C@@H](CCSC)C(=O)O

For one data set, the species on record is Homo sapiens. The experiment in a line: Metabolic stability in aqueous ammonium carbonate solution assessed as trypsin/chymotrypsin (unknown origin)-mediated drug degradation by measuring half life at 0.05 ug/ml incubated in shaking conditions and measured for 24 hrs by RP-HPLC analysis.
Data set [1] is described as follows: Agonist activity at ComD1 receptor in Streptococcus pneumoniae D39 harboring pcomX/lacZ reporter gene incubated for 30 mins by ONPG based beta-galactosidase assay. The method in brief: (§1)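 Dose-response in wild-type lacZ reporter strains (comX promoter; D39 for ComD1, TIGR4 for ComD2) producing native CSP. Peptides tested over a range of concentrations. β-gal read-out (Miller units) normalized to native CSP. EC50 reported with 95% confidence interval.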
In general terms: In a reporter assay the amount or activity of a reporter protein is the signal.

Data set [2] is described as follows: Antagonist activity at ComD2 receptor in Streptococcus pneumoniae TIGR4 harboring pcomX/lacZ reporter gene assessed as inhibition of CSP2-stimulated maximum signal preincubated for 30 mins followed by 250 nM native CSP2 addition by ONPG based beta-galactosidase assay. Summed up: (§2)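 Comx-lacZ β-gal reporter inhibition in D39 (ComD1, CSP1 50 nM) or TIGR4 (ComD2, CSP2 250 nM). Peptides tested over a range of concentrations against the stimulating CSP. Miller units normalized to CSP alone. IC50 given with 95% confidence interval.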

Data set [3] in a line: Metabolic stability in aqueous ammonium carbonate solution assessed as trypsin/chymotrypsin (unknown origin)-mediated drug degradation by measuring half life at 0.05 ug/ml incubated in shaking conditions in presence of trypsin/chymotrpsin and measured for 48 hrs by RP-HPLC analysis. Format: ADME. The note with it: human.
The nature of data set [4]: Antagonist activity at ComD1 receptor in Streptococcus pneumoniae D39 harboring pcomX/lacZ reporter gene assessed as inhibiton of CSP1-stimulated maximum signal preincubated for 30 mins followed by 50 nM CSP1 addition by ONPG based beta-galactosidase assay. The method in brief: as §2
Data set [5] is described as follows: Metabolic stability in human plasma at 0.33 mM measured for 3 hrs by RP-HPLC analysis. Format: ADME, cell-free. To be noted: 330 µM.
The nature of data set [6]: Metabolic stability in human plasma assessed as half-life at 0.33 mM measured for 3 hrs by RP-HPLC analysis. In kind it is ADME, cell-free.
Data set [7] concerns Streptococcus pneumoniae D39. The data set can be described thus: Agonist activity at ComD1 receptor in Streptococcus pneumoniae D39 harboring pcomX/lacZ reporter gene at 10 uM incubated for 30 mins by ONPG based beta-galactosidase assay relative to native CSP1. The method in brief: (§3)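 Single-dose screen of synthetic peptide at 10 μM in wild-type reporter strains (D39 for ComD1, TIGR4 for ComD2) producing their own CSP and carrying lacZ under the comX promoter. β-gal activity in Miller units normalized to native CSP (CSP1 or CSP2, 100%); DMSO 0%. Triplicates over three separate trials.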

Data set [8] relates to Streptococcus pneumoniae TIGR4. The data set can be described thus: Agonist activity at ComD2 receptor in Streptococcus pneumoniae TIGR4 harboring pcomX/lacZ reporter gene at 10 uM incubated for 30 mins by ONPG based beta-galactosidase assay relative to native CSP2. The method in brief:
as §3

Data set [9] can be described thus: Agonist activity at ComD2 receptor in Streptococcus pneumoniae TIGR4 harboring pcomX/lacZ reporter gene incubated for 30 mins by ONPG based beta-galactosidase assay. Summed up: as §1
The subject of data set [10] is Streptococcus pneumoniae D39. The data set can be described thus: Antagonist activity at ComD1 receptor in Streptococcus pneumoniae D39 harboring pcomX/lacZ reporter gene assessed as inhibiton of CSP1-stimulated maximum signal at 10 uM preincubated for 30 mins followed by 50 nM CSP1 addition by ONPG based beta-galactosidase assay relative to native CSP1. The method in brief:
(§4)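 Inhibition screen: peptides at 10 μM against CSP1 50 nM (D39, ComD1) or CSP2 250 nM (TIGR4, ComD2), in comX-lacZ reporter strains. β-gal Miller units normalized to CSP alone (100%) and DMSO (0%). Triplicates over three separate trials.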

The test system of data set [11] is Streptococcus pneumoniae TIGR4. The data set can be described thus: Antagonist activity at ComD2 receptor in Streptococcus pneumoniae TIGR4 harboring pcomX/lacZ reporter gene assessed as inhibition of CSP2-stimulated maximum signal at 10 uM preincubated for 30 mins followed by 250 nM CSP2 addition by ONPG based beta-galactosidase assay relative to native CSP2. The method in brief: as §4

Data set [12] is described as follows: Solubility of the compound in ammonium carbonate solution at pH 8. In kind it is physicochemical. To be noted: buffer.

For `CC[C@H](C)[C@H](NC(=O)[C@H](Cc1ccccc1)NC(=O)[C@H](CC(=O)O)NC(=O)[C@H](CCCNC(=N)N)NC(=O)[C@H](Cc1ccccc1)NC(=O)[C@H](Cc1ccccc1)NC(=O)[C@H](CCCCN)NC(=O)[C@H](CO)NC(=O)[C@H](CC(C)C)NC(=O)[C@H](CCCNC(=N)N)NC(=O)[C@H](CCSC)NC(=O)[C@@H](N)CCC(=O)O)C(=O)N[C@@H](CC(C)C)C(=O)N[C@@H](CCC(N)=O)C(=O)N[C@@H](CCCNC(=N)N)C(=O)N[C@@H](CCCCN)C(=O)N[C@@H](CCCCN)C(=O)O`, in the data set listed under Homo sapiens, the T1/2 worked out at 1.5 h. In addition, in [1], the EC50 was found to be 10 nM.
Consider `CC[C@H](C)[C@H](NC(=O)[C@H](CCCNC(=N)N)NC(=O)[C@H](CCSC)NC(=O)[C@H](C)N)C(=O)N[C@@H](CO)C(=O)N[C@@H](CCCNC(=N)N)C(=O)N[C@H](C(=O)N[C@H](C(=O)N[C@@H](CC(C)C)C(=O)N[C@H](CC(=O)O)C(=O)N[C@@H](Cc1ccccc1)C(=O)N[C@@H](CC(C)C)C(=O)N(C)[C@@H](Cc1ccccc1)C(=O)N[C@@H](CC(C)C)C(=O)N[C@@H](CCCNC(=N)N)C(=O)N[C@@H](CCCCN)C(=O)N[C@@H](CCCCN)C(=O)O)[C@@H](C)CC)[C@@H](C)CC`, for which the IC50 in [2] is 64 nM; in data set [4] it was over 1000 nM. In addition, the half-life at 0.05 ug/ml in data set [3] is 4 h. The Stability result in [5] is recorded as “Unstable”.
Take `CC[C@H](C)[C@H](NC(=O)[C@H](Cc1ccccc1)NC(=O)[C@H](CC(=O)O)NC(=O)[C@H](CCCNC(=N)N)NC(=O)[C@H](Cc1ccccc1)NC(=O)[C@H](Cc1ccccc1)NC(=O)[C@H](CCCCN)NC(=O)[C@H](CO)NC(=O)[C@H](CC(C)C)NC(=O)[C@H](CCCNC(=N)N)NC(=O)[C@H](CCSC)NC(=O)[C@@H](N)CCC(=O)O)C(=O)N[C@@H](CC(C)C)C(=O)N(C)[C@@H](CCC(N)=O)C(=O)N[C@@H](CCCNC(=N)N)C(=O)O` (H-EMRLSKFFRDFIL[NMeQ]R-OH): the half-life at 330 µM in data set [6] is 2 h. The Activity in [7] is over 75%. Besides, the EC50 in data set [1] stood at 68 nM. The outcome in data set [8] was inactive. In addition, the half-life at 0.05 ug/ml in data set [3] was 6 h.
For `CC[C@H](C)[C@H](NC(=O)[C@H](Cc1ccccc1)NC(=O)[C@H](CC(=O)O)NC(=O)[C@H](CCCNC(=N)N)NC(=O)[C@H](Cc1ccccc1)NC(=O)[C@H](Cc1ccccc1)N(C)C(=O)[C@H](CCCCN)NC(=O)[C@H](CO)NC(=O)[C@H](CC(C)C)NC(=O)[C@H](CCCNC(=N)N)NC(=O)[C@H](CCSC)NC(=O)[C@@H](N)CCC(=O)O)C(=O)N[C@@H](CC(C)C)C(=O)N[C@@H](CCC(N)=O)C(=O)N[C@@H](CCCNC(=N)N)C(=O)O` (H-EMRLSK[NMeF]FRDFILQR-OH), in data set [6], the half-life at 330 µM was under 0.5 h. The compound further displayed an Activity in [7] of over 75%. Further, it took 280 nM to reach a half-maximal effect in data set [1] (EC50). Moreover, in data set [8], the outcome was inactive. In addition, the half-life at 0.05 ug/ml in [3] was over 48 h.
On to `CC[C@H](C)[C@H](NC(=O)[C@H](Cc1ccccc1)NC(=O)[C@H](CC(=O)O)NC(=O)[C@H](CCCNC(=N)N)NC(=O)[C@H](Cc1ccccc1)NC(=O)[C@H](Cc1ccccc1)NC(=O)[C@H](CCCCN)N(C)C(=O)[C@H](CO)NC(=O)[C@H](CC(C)C)NC(=O)[C@H](CCCNC(=N)N)NC(=O)[C@H](CCSC)NC(=O)[C@@H](N)CCC(=O)O)C(=O)N[C@@H](CC(C)C)C(=O)N[C@@H](CCC(N)=O)C(=O)N[C@@H](CCCNC(=N)N)C(=O)O` (H-EMRLS[NMeK]FFRDFILQR-OH), for which, in data set [6], the half-life at 330 µM is under 0.5 h. This compound registered an Activity in data set [7] of over 75%. In addition, the EC50 is 65 nM in [1] and over 1000 nM in data set [9]. The outcome in [8] was inactive. In addition, the half-life at 0.05 ug/ml in data set [3] is over 48 h.
Turning to `CC[C@H](C)[C@H](NC(=O)[C@H](CCCNC(=N)N)NC(=O)[C@H](CCSC)N(C)C(=O)[C@@H](N)CCC(=O)O)C(=O)N[C@@H](CO)C(=O)N[C@@H](CCCNC(=N)N)C(=O)N[C@H](C(=O)N[C@H](C(=O)N[C@@H](CC(C)C)C(=O)N[C@@H](CC(=O)O)C(=O)N[C@@H](Cc1ccccc1)C(=O)N[C@@H](CC(C)C)C(=O)N[C@@H](Cc1ccccc1)C(=O)O)[C@@H](C)CC)[C@@H](C)CC` (H-E[NMeM]RISRIILDFLF-OH), in [7], the result was inactive. For the same compound, the inhibition result in data set [10] is “inactive”. For the same compound, the inhibition in data set [11] was over 50%. Besides, in data set [12], the solubility entry is recorded as “Insoluble”. In addition, the IC50 in data set [2] is over 1000 nM.
In the case of `CC[C@H](C)[C@H](NC(=O)[C@H](CCCNC(=N)N)NC(=O)[C@H](CCSC)NC(=O)[C@H](CCC(=O)O)NC)C(=O)N[C@@H](CO)C(=O)N[C@@H](CCCNC(=N)N)C(=O)N[C@H](C(=O)N[C@H](C(=O)N[C@@H](CC(C)C)C(=O)N[C@@H](CC(=O)O)C(=O)N[C@@H](Cc1ccccc1)C(=O)N[C@@H](CC(C)C)C(=O)N[C@@H](Cc1ccccc1)C(=O)O)[C@@H](C)CC)[C@@H](C)CC` (H-[NMeE]MRISRIILDFLF-OH), in [7], the outcome was inactive. Moreover, the inhibition result in data set [10] is “inactive”. In addition, the inhibition in [11] was over 50%. Also, the solubility entry in data set [12] is “Insoluble”. Further, the IC50 in [2] is over 1000 nM.
